Measurements: ChEMBL document CHEMBL1133717, “Soft drugs. 12. Design, synthesis, and evaluation of soft bufuralol analogues” (J Med Chem, 2000)

Columns and labels:
Assay type in all cases: ADME
[1] = Half-life in rat blood evaluated by enzymatic hydrolysis
Procedure, shortened: (§1)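 Incubation in fresh heparinized male Sprague-Dawley rat blood (used within 30 min) at 37.0 ± 0.1 °C, compound added in methanol at 1:10. Timed samples were quenched in cold methanol and centrifuged; the supernatant (12 µM final) was analysed by HPLC for ester and acid metabolite.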

[2] = Half-life was evaluated by chemical hydrolysis
Procedure, shortened: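 pH 12.0 buffer (0.01 N NaOH, isotonic phosphate 0.5 mM) at 37.0 ± 0.1 °C, with an initial ester concentration of 120 µM. Timed samples were quenched 1:10 in cold methanol (12 µM final) and analysed by HPLC. The pseudo-first-order rate constant came from a linear regression of ln(peak area) versus time, and the half-life was derived from it.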

[3] = Evaluated for apparent pseudo first-order hydrolytic rate constant(K) in chemical hydrolysis
Rattus norvegicus = species on record: Rattus norvegicus; assay: Evaluation of apparent pseudo-first-order hydrolytic rate constant(k) by enzymatic hydrolysis in rat blood at 37+/-0.1 degree Centigrade
Procedure, shortened: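 Freshly drawn heparinized blood from male Sprague-Dawley rats, used within 30 min. Compound in methanol (0.1 mL) was mixed with blood (0.9 mL) at 37.0 ± 0.1 °C. Timed aliquots were mixed with cold methanol, frozen and centrifuged (24 000 rpm, 3 min), giving a final sample concentration of 12 µM. Ester loss was followed by HPLC of the supernatant, and the pseudo-first-order k was obtained from ln(peak area) versus time.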

[4] = Half-life in rat blood; evaluated by enzymatic hydrolysis; procedure, shortened: as §1

Row | half-life [1] [min] | half-life [2] [min] | k [3] [min⁻¹] | k (Rattus norvegicus) [min⁻¹] | half-life [4] [min] | Compound
1 | < 0.15 | 7.2 | 0.096 | – | – | COC(=O)Cc1cccc2cc(C(O)CNC(C)(C)C)oc12 (centres undefined)
2 | < 0.15 | 150 | 0.0016 | – | – | CC(C)(C)NCC(O)c1cc2cccc(CC(=O)OCCC34C[C@H]5C[C@@H](C3)C[C@@H](C4)C5)c2o1 (some centres undefined)
3 | 16.6 | 45.7 | 0.015 | 0.0417 | – | CC(C)OC(=O)Cc1cccc2cc(C(O)CNC(C)(C)C)oc12 (centres undefined)
4 | – | 8.2 | 0.084 | – | < 0.15 | CCOC(=O)Cc1cccc2cc(C(O)CNC(C)(C)C)oc12 (centres undefined)
5 | 99 | 75.7 | 0.091 | 0.007 | – | CC(C)(C)NCC(O)c1cc2cccc(CC(=O)OC(C)(C)C)c2o1 (centres undefined)
6 | < 0.15 | 25 | 0.027 | – | – | CSCOC(=O)Cc1cccc2cc(C(O)CNC(C)(C)C)oc12 (centres undefined)
7 | 6.2 | 15.2 | 0.045 | 0.111 | – | CC(C)(C)NCC(O)c1cc2cccc(CC(=O)OC3CCCCC3)c2o1 (centres undefined)
